Source: PubChem
MEKK2wt PB1 HTS: raises or lowers MEK5 binding to wildtype human MEKK2 PB1 domain | binding response (% of control), % at 10 µM | Q9Y2U5 | bead flow cytometry, Alexa488-MEK5 binding to MEKK2 WT; actives lie on both sides | actives 1.1% (n = 290,000); in the data active = binding response below about 67% or above about 130%; inconclusive = no clear call, values can overlap the other calls; inactive = in between
Apaf-1 inh: blocks human Apaf-1 apoptosome activity; O14727; reconstituted apoptosome caspase-3 activity, DEVD-Rh110 fluorescence; inhibition, % at 20 µM; actives 0.71% (n = 330,000); AID 489030; active = inhibition of at least 40% at 20 µM;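 also: plate controls were DMSO wells for no effect and DEVD-CHO caspase inhibitor wells for full effect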
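Assay system – apoptosome proteins · Medium – Hepes buffer, pH 7.5 · Also added – cytochrome c with DEVD-Rh110 · Timing – 30 min compound preincubation, 50 min activation, room temperature · Detection – Rh110 fluorescence, excitation 480 nm, emission 540 nm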
UCH37 DUB inh: human UCH37 deubiquitinating enzyme inhibition | Q9Y5K5 | purified proteasome/UCH37, Ub-AMC cleavage fluorescence | inhibition, % (concentration not given with the values) | actives 0.33% (n = 330,000) | AID 588478;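 active = mean inhibition over replicate wells above about 20%, limit read from the data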;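 also: 0% = compound-free wells with enzyme and 100% = wells lacking proteasome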
Target sequence (Q9Y5K5 whole entry, looked up): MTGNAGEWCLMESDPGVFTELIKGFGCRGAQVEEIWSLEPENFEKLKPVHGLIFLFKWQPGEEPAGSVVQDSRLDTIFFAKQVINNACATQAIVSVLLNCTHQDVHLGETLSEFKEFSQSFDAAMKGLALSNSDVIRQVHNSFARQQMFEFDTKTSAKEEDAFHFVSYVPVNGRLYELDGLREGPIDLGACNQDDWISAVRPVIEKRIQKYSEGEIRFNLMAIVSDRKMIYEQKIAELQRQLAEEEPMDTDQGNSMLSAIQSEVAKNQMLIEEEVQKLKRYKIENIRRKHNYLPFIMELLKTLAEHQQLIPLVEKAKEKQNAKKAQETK
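Signal – fluorescence, ex 355 nm, em 460 nm · System – Proteasome-bound UCH37 · Input – 0.15 nM proteasome as dispensed · Timing – 30 min preincubation with enzyme, 25 min cleavage at room temperature · Read-out basis – percent inhibition of cleavage signal versus uninhibited and no-proteasome wells · Medium – Tris-HCl pH 7.4 with ATP-MgCl2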
MEKK3 PB1 HTS: raises or lowers MEK5 binding to the human MEKK3 PB1 domain | actives 1.4% (n = 290,000) | binding response (% of control), % at 10 µM | Q99759 | bead-based flow cytometry, Alexa488-MEK5 binding to MEKK3; actives lie on both sides; 0 = blocked by unlabeled MEK5, 100 = vehicle;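 active = binding response more than 3 SD above or below the average of its plate-row segment, actives on both sides; inconclusive = wells at one plate position flagged as instrument error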;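 also: Alexa488 bead fluorescence after subtracting the streptavidin-only scavenger bead signal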
UBC13 inh: blocks human UBC13 polyubiquitin chain formation. TR-FRET. inhibition, % at 20 µM. actives 0.47% (n = 330,000); in the data active = inhibition above about 45%, passing the limit was not always enough; inconclusive = no clear call, values can overlap the other calls
Target sequence (P61088 whole entry, looked up): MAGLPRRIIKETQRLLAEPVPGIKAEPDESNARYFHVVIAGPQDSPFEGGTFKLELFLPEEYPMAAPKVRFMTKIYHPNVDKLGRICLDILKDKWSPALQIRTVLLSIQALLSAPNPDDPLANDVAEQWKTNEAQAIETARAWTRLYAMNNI
MEKK2mut PB1 HTS: signal of MEK5 binding to mutant human MEKK2 PB1 domain | bead flow cytometry, Alexa488-MEK5 binding to MEKK2 mutant | percent response, % at 10 µM | actives 0.35% (n = 290,000); in the data active = percent response above about 24%, passing the limit was not always enough
An asterisk follows results filed as active; i = inactive; ? = inconclusive; . = not tested or not shown; [ ] = another dose, or the depositor's remark. A selection: hits, their analogues and other compounds. The true share with any hit is near 3%.

SMILES | MEKK2wt PB1 HTS | Apaf-1 inh | UCH37 DUB inh | MEKK3 PB1 HTS | UBC13 inh | MEKK2mut PB1 HTS
O=C(Nc1nc2nccc(-c3ccccc3)n2n1)c1ccccc1 | 103 | -9 | -12 | 102 | 2 | 3
COc1ccc(C(CNC(=O)c2ccc(S(=O)(=O)Nc3ccc(F)cc3)cc2)N(C)C)cc1 (centres undefined) | 119 | 1 | 0 | 108 | 11 | 31*
O=C(CCc1ccccc1)Nc1sc2c(c1C(=O)O)CCCC2 | . | -5 | 7 | . | -4 | .
Cc1cccc(C)c1N1C(=O)CCC(C)(C)C1=O | 103 | -3 | 0 | 103 | 5 | -1
O=C(c1cccs1)[C@@H]1[C@@H]2C(=O)N(Cc3ccc4c(c3)OCO4)C(=O)[C@@H]2C2c3ccccc3C=CN21 (some centres undefined) | . | 82* | . | . | -11 | .
Cc1nc(=O)c(-c2ccccc2)c(C)n1-c1ccccc1Cl | . | -6 | 2 | . | 5 | .
CCN(CC(=O)NCc1cccs1)C(=O)C1CC(=O)N(c2ccc(OC)cc2OC)C1 (centres undefined) | . | 51* | 2 | . | -1 | .
COC(=O)c1c(NC(=O)CN2CCN(C(=O)c3ccco3)CC2)c2cc(C)ccc2n1C | 93 | 6 | -9 | 101 | -14 | -2
COc1ccc2c3c(cccc13)N(C)N=C2C | . | 73* | -13 | . | -52 | .
N#Cc1c(NCCN)nc(NCc2ccccc2)c2c1CCN(Cc1ccccc1)C2 | 169* | . | . | 104 | . | 36*
O=S(=O)(c1ccc(Cl)cc1)N1CCCc2ccccc21 | 103 | 19 | 0 | 100 | 7 | 2
Fc1ccc(CON=C2CCCc3nonc32)cc1 | . | . | 1 | . | . | .
C/C(=N\N1CCN(Cc2ccccc2Cl)CC1)c1ccc(F)cc1 | 97 | -5 | . | 88 | 2 | -16
CCCOc1ccc(N)cc1N | . | 91* | 6 | . | -50 | .
Oc1oc(-c2cccc3ccccc23)nc1/C=N/c1nccs1 | 104 | 12 | . | 130* | -25 | 1
COc1ccc(CCN2CC(C(=O)NCCc3ccccc3)CC2=O)cc1OC (centres undefined) | 91 | -10 | 1 | 96 | 2 | -3
COc1ccc(-n2nc3c(N4CCC(C(=O)NCc5ccccc5C)CC4)nnc(C)c3c2C)cc1 | 102 | 59* | -26 | 96 | 17 | -1
NC(=S)NNc1cccc2cccnc12 | 64 | 76* | 5 | 68 | -20 | -12
O=C(Nc1nccs1)c1ccc(-c2cccc([N+](=O)[O-])c2)o1 | 105 | 6 | 5 | 105 | -12 | 9
COCc1ccc(CN2CCCC(CO)(Cc3ccccc3C)C2)o1 (centres undefined) | 92 | 4 | 3 | 103 | 12 | -14
O=C1CCCCC1(O)Cc1ccc2c(c1)OCO2 (centres undefined) | . | . | 1 | . | . | .
CC(C)(Oc1ccc(Cl)cc1)C(=O)NCc1ccncc1 | 93 | -2 | 5 | 101 | -6 | -4
O=C(COC(=O)c1ccc2c(c1)C(=O)N(c1cccc3ncccc13)C2=O)c1ccc(Cl)cc1 | 80 | -35 | 3 | 70*[inhibitor] | 5 | -2
O=C(CC(c1ccccc1)c1ccccc1)Nc1ccc(Cl)cn1 | 100 | 27 | 34* | 101 | 0 | 0
O=C(O)Cc1ccc(N=Nc2c(O)c(C(=O)O)cc3ccccc23)cc1 | 91 | 11 | 19 | 99 | -65 | 4
SMILES | MEKK2wt PB1 HTS | Apaf-1 inh | UCH37 DUB inh | MEKK3 PB1 HTS | UBC13 inh | MEKK2mut PB1 HTS
COc1ccc(C(C)C)cc1S(=O)(=O)N1CCC(C(=O)N2CCN(C)CC2)CC1 | 105 | 10 | 0 | 99 | -4 | 7
CCC(OC(=O)C(C)N1C(=O)C(=O)c2ccccc21)C(=O)Nc1ccccc1OC (centres undefined) | 99 | 10 | -1 | 100 | 3 | 3
COc1ccc2c(C)c(CC(=O)N3CCN(C(=O)C4COc5ccccc5O4)CC3)c(=O)oc2c1C (centres undefined) | 100 | 20 | -143 | 98 | 14 | 1
COc1ccccc1C(=O)NCC(=O)NN=Cc1ccncc1 | . | . | 30* | . | . | .
COc1cccc(Nc2nc(-c3ccccc3)nc3ccccc23)c1 | 127 | 14 | -159 | 106 | 28 | 19
Cc1ccccc1NC(=O)NC(N)=O | -4.0* | -3 | 5 | 99 | 14 | 2
O=S(=O)(c1cccc(NC(=S)N2CCN(c3cccc(Cl)c3)CC2)c1)C(F)F | 117 | 37 | 2 | 134* | 1 | 2
CS(=O)(=O)NCCSCc1ccccc1 | 102 | -1 | 4 | 97 | 3 | -4
Cn1c(=O)c(=O)n(C)c2cc(S(=O)(=O)N3CCN(c4ccc(F)cc4)CC3)ccc21 | 91 | -7 | 3 | 93 | -14 | -3
CCCN=CC1=C(O)CC(c2ccccc2)CC1=O (centres undefined) | 105 | -1 | 1 | 110 | -4 | 3
O=C(CCc1c[nH]c2ccccc12)NCc1ccco1 | 97 | 1 | 4 | 89 | 4 | -5
S=C1Cc2ccccc2N1 | 80 | . | 81* | 86 | . | -31
O=C(COC(=O)/C=C/c1ccc(F)cc1)Nc1ccccc1-c1ccccc1 | 96 | 3 | 2 | 69*[inhibitor] | 6 | -2
NC(=O)NC(Cc1ccccc1)C(=O)N1CCN(S(=O)(=O)c2ccc(Cl)cc2)CC1 (centres undefined) | . | 4 | 3 | . | -3 | .
Cc1cccn2c(=O)c3cc(C(=O)NC4CCCCC4)c(=N)n(Cc4ccccc4)c3nc12 | 79 | 57* | i | 97 | 20 | -2
CCOc1ccccc1NC(=O)CSc1nc(N)c(C#N)cc1C#N | 98 | 3 | -41 | 99 | 12 | 3
Clc1ccc(-c2nnc3sc(Cc4cccs4)nn23)cc1 | 105 | 58* | 1 | 111 | 6 | 17
COc1ccc(CCCNC(=O)C2CCC(=O)N(Cc3ccccc3F)C2)cc1 (centres undefined) | 108 | 4 | 0 | 101 | 3 | 8
N#CC1=C(N)NC(SCc2ccccc2)=C(C#N)C12CCCC2 | 91 | 12 | 21* | 94 | 21 | -3
S=C(c1c[nH]c2ccc(Br)cc12)N1CCOCC1 | . | 9 | 1 | . | -3 | .
Cc1cc(NS(=O)(=O)c2ccc(NC(=O)CSc3nc4sc(C)c(C)c4c(=O)[nH]3)cc2)no1 | 81 | 9 | 8 | 96 | -15 | -15
COc1ccc(CCN(C)C(=O)CCc2nnc(-c3ccccc3)o2)cc1OC | 7.0* | 7 | 1 | 94 | -1 | -12
